# A selection: hits, their analogues and other compounds. The true share with any hit is near 1.2%.
# JNK3 blocker = JNK3 kinase activity inhibitors, primary screen, biochemical, human, purified enzyme. inhibition, % at 8 µM. HTS. 0.61% of 60,000 active. Mitogen-activated protein kinase 10 (Homo sapiens), P53779. AID 746, 2007; in the data active = inhibition above about 17%;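 note: 0% = DMSO and 100% = reference inhibitor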
# PKA inh = inhibitors of human PKA kinase activity, primary screen, biochemical, ATP-depletion luminescence, Kemptide substrate; PKA Kemptide phosphorylation, Kinase-Glo ATP luminescence; 0.1% of 65,000 active; inhibition, % at 6 µM; AID 524, 2006; cAMP-dependent protein kinase catalytic subunit alpha (Homo sapiens), P17612;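 active = inhibition above the screen-wide mean inhibition plus 3 SD, cut at about 21% in these data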
# S1P1 ag pot = S1P1 agonists and agonism potentiators, primary screen, cell-based, primary and confirmation screens, CRE-bla reporter. Sphingosine 1-phosphate receptor 1 (Homo sapiens), P21453. S1P1 CRE-bla cells, forskolin, beta-lactamase FRET, potentiator mode; S1P1 agonist co-added at EC20, 2 nM; 100% = saturating reference agonist, 0% = basal. activation, % at 9.5 µM. 0.57% of 56,000 active;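 active = activation above a cutoff set at the mean activation of all tested compounds plus 3 SD, cut at about 54% in these data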;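 note: forskolin at 4 µM as EC80 and the EC20 agonist is SEW2871; 100% = SEW2871 at its EC100 plus forskolin at EC80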
# S1P3 ag = human S1P3 receptor agonists, primary screen, cell-based, primary and confirmation, NFAT-BLA reporter | Sphingosine 1-phosphate receptor 3 (Homo sapiens), Q99500 | S1P3 NFAT-BLA reporter cells, agonism, FRET ratio; relative to 1 µM S1P, basal subtracted | activation, % at 4.5 µM | 0.1% of 60,000 active | AID 373, 2006;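 active = activation above the screen-wide mean plus 3 SD, cut at about 4.5% in these data, passing the limit was not always enough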
#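 material = human S1P3 NFAT-BLA reporter CHO cells | schedule = 4 h compound at 37 °C, 2 h substrate at RT | measured by = fluorescent BLA substrate, ex 405 nm, em 460/535 nm ratio | controls = 1 µM S1P reference | replication = primary once, confirmation triplicate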
# MMP13 inh = human MMP13 inhibitors, primary screen, biochemical, FRET peptide cleavage; Collagenase 3 (Homo sapiens), P45452; MMP-13 fTHP FRET cleavage, Mca fluorescence; inhibition, % at 4 µM; 0.07% of 65,000 active; AID 570, 2006;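 active = inhibition above the mean of compound-free control plate wells plus 3 SD, cut at about 14% in these data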;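 note: 0% = DMSO wells and 100% = wells with reference MMP-13 inhibitor after basal subtraction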
# ROCK2 inh = inhibitors of human ROCK2 kinase, primary screen, biochemical, high-throughput, luminescence | purified ROCK2, Kinase-Glo ATP depletion luminescence | inhibition, % at 6 µM | 0.35% of 60,000 active | AID 604, 2007;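 active = inhibition above the screen-wide mean inhibition plus 3 SD, cut at about 18% in these data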;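 note: plate controls were DMSO wells for no effect and Y-27632 control wells after no-enzyme background subtraction for full effect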
# Starred values were filed as active, the others as inactive; . = no result shown.
SMILES,JNK3 blocker,PKA inh,S1P1 ag pot,S1P3 ag,MMP13 inh,ROCK2 inh
CC(C)[C@H]1C(=O)N2CCC[C@H]2[C@]2(O)O[C@](NC(=O)[C@@H]3C=C4c5cccc6[nH]cc(c56)C[C@H]4N(C)C3)(C(C)C)C(=O)N12,-5.0,3.9,-37.8,18.0,-45.7,36.3*
CN(C)P(=O)(C(Cl)=C(N1CCCCC1)N1CCCCC1)N(C)C,2.1,9.3,1.0,-1.1,0.1,0.3
COc1ccccc1N1CCN(Cc2cccc(OC)c2O)CC1,1.4,4.3,.,-1.1,2.8,-1.3
CN(C)P1(N(C)C)=NC(C(F)(F)F)=NC(C(F)(F)F)=N1,4.0,4.5,-32.8,-1.0,-2.1,2.9
C[N+]12CCC(CC1)C(C#N)(N1CCOCC1)C2 (stereo not drawn),2.5,3.8,-11.0,-0.3,0.5,3.6
CCn1c(O)c(C(=O)CC2NCCc3ccccc32)c(=O)n(CC)c1=S (stereo not drawn),-2.3,-12.3,-5.8,-2.9,6.8,-5.8
COc1ccc(Cn2c(N)c(C(=O)NCc3ccco3)c3nc4ccccc4nc32)cc1,0.2,-0.2,-298.5,7.5*,-38.1,-0.1
Cc1[nH]c2ccccc2c1C1=CCNCC1,-5.0,18.5,14.7,0.5,-1.2,26.2*
Nc1c(C(=O)NCc2ccco2)c2nc3ccccc3nc2n1Cc1ccc(F)cc1,-6.5,-1.1,-63.6,12.4,-225.8,-2.0
COCCCn1c(N)c(C(=O)NCCC(C)C)c2nc3ccccc3nc21,5.0,-2.1,-112.2,10.2*,-79.4,2.7
CCCCCCn1c(N)c(C(=O)NCCN2CCOCC2)c2nc3ccccc3nc21,-1.4,-9.2,-129.7,10.0*,-62.6,-9.0
CCC(=NCCOc1ccc(Cl)cc1)c1c(O)n(C)c(=O)n(C)c1=O,-0.1,-2.9,62.2*,-6.6,-0.9,-20.5
N#CC1=C(N)Oc2c(c(=O)oc3ccccc23)C1c1ccc(OC(=O)N2CCOCC2)cc1 (stereo not drawn),4.1,8.8,-28.6,0.0,-3.9,11.7
CCn1nc(-c2cccs2)nc2c(=O)n(C)c(=O)nc1-2,46.9*,2.1,96.2*,-2.1,8.4,69.0*
